Measurements from ChEMBL document CHEMBL1773052, “3-Trifluoromethylquinoxaline N,N'-dioxides as anti-trypanosomatid agents. Identification of optimal anti-T. cruzi agents and mechanism of action studies” (J Med Chem, 2011).
The source made the active and inactive calls. The calls are words filed in the database; no cut-off is given here.

What was measured:
Trypanosoma cruzi [1] = test: Antitrypanosomal activity against Trypanosoma cruzi Tulahuen 2 epimastigotes assessed as growth inhibition after 5 days; format: functional; settings: Tulahuen 2, 120 h, read-out: ID50
Procedure, shortened: (§1)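 Epimastigotes grown axenically at 28 °C in BHI-tryptose + 5% FBS; a 10-day stationary culture was inoculated to 1 × 10⁶ cells/mL. Drug added from DMSO stock, final DMSO ≤0.4%, vehicle control. A600 read daily. PGI on day 5 corrects for day-0 absorbance, relative to control. […] Three independent experiments.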

Trypanosoma cruzi [2] = test: Antitrypanosomal activity against Trypanosoma cruzi Tulahuen 2 epimastigotes assessed as growth inhibition at 25 uM after 5 days relative to control; format: functional; settings: Tulahuen 2, 120 h, read-out: GI; procedure, shortened: as §1
[3] = Cytotoxicity against mouse J774 cells; format: cell-based; settings: read-out: ID50 (the source's name)
[4] = Selectivity index, ratio of ID50 for mouse J774 cells to ID50 for Trypanosoma cruzi Tulahuen 2 epimastigotes; format: toxicity, cell-based; settings: J774 cells versus Trypanosoma cruzi Tulahuen 2 epimastigotes, read-out: Selectivity Index
Trypanosoma cruzi [5] = test: Antitrypanosomal activity against Trypanosoma cruzi CL Brener clone epimastigotes assessed as cell death at 25 uM after 2 days by MTT assay relative to control; format: functional
Procedure, shortened: (§2)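 Epimastigotes of each strain taken in exponential growth in BHI-tryptose with 5% FBS, 1 mL per well. Compounds added from DMSO and kept 2 days at 28 °C. Cells washed twice and resuspended in PBS-glucose (5.5 mM), then given 0.4 mg/mL MTT for 4 h at 28 °C. Lysis in SDS-isopropanol, OD read. Triplicate wells, six growth controls. PCyt taken against control, corrected for medium-only wells.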

Leishmania braziliensis = test: Antileishmanial activity against Leishmania braziliensis MHOM/BR/00/LTB300 promastigotes assessed as cell death after 2 days by MTT assay; format: functional; settings: MHOM/BR/00/LTB300, 48 h, read-out: ID50 (the source's name)
Procedure, shortened: (§3)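 Parasites in exponential growth, in BHI-tryptose + 5% FBS for T. cruzi or RPMI + 5% FBS for L. braziliensis, 28 °C, 24-well plates. Compounds in DMSO; miltefosine in ethanol. 2-day exposure, two PBS-glucose (5.5 mM) washes, then MTT 0.4 mg/mL for 4 h at 28 °C. SDS-isopropanol lysis, OD read. Triplicates, six growth controls.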

Trypanosoma cruzi [6] = test: Antitrypanosomal activity against Trypanosoma cruzi Y epimastigotes assessed as cell death at 25 uM after 2 days by MTT assay relative to control; format: functional; procedure, shortened: as §2
Trypanosoma cruzi [7] = test: Antitrypanosomal activity against Trypanosoma cruzi Colombiana epimastigotes assessed as cell death at 25 uM after 2 days by MTT assay relative to control; format: functional; procedure, shortened: as §2
Trypanosoma cruzi [8] = test: Inhibition of mitochondrial dehydrogenase activity in Trypanosoma cruzi Y epimastigotes at 20 uM up to 120 mins by MTT assay
Procedure, shortened: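 Y-strain epimastigotes, 10⁶ per well in 500 μL medium, treated with 20 μM compound at 28 °C, untreated wells as time-matched controls. At each time point cells counted, then MTT (50 μL of 5 mg/mL in PBS) added for 4 h. Stopped with acidic isopropanol, A570 read. Activity given as percent of untreated control.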

Trypanosoma cruzi [9] = test: Antitrypanosomal activity against Trypanosoma cruzi CL Brener clone epimastigotes assessed as cell death after 2 days by MTT assay; format: functional; settings: 48 h, read-out: ID50 (the source's name); procedure, shortened: as §3
Trypanosoma cruzi [10] = test: Antitrypanosomal activity against Trypanosoma cruzi Y epimastigotes assessed as cell death after 2 days by MTT assay; format: functional; settings: 48 h, read-out: ID50 (the source's name); procedure, shortened: as §3
Trypanosoma cruzi [11] = test: Antitrypanosomal activity against Trypanosoma cruzi CL Brener clone trypomastigotes in parasite infected BALB/c mouse blood assessed as parasite lysis at 250 ug/ml after 24 hrs relative to control; format: functional
Procedure, shortened: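 Blood from BALB/c mice 7 days post-infection, taken by cardiac puncture into 3.8% sodium citrate (7:3). Compounds dissolved in DMSO, diluted in PBS to 100 or 250 μg/mL. 10 μL mixed with 100 μL infected blood (~10⁶ parasites/mL), in triplicate. Shaken 10 min at RT, held 4 °C for 24 h. Parasites counted by microscopy; gentian violet 250 μg/mL as standard.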

Structure (SMILES)	IC50 (Trypanosoma cruzi [1]) [nM]	inhibition of growth at 25 µM (Trypanosoma cruzi [2]) [%]	also measured
CC(C)C(=O)c1c(C(F)(F)F)[n+]([O-])c2ccccc2[n+]1[O-]	> 2500	100	–
O=C(c1ccc(Cl)cc1)c1c(C(F)(F)F)[n+]([O-])c2ccccc2[n+]1[O-]	1600	100	CC50 [3]: 8.5 µM; selectivity ratio [4]: 5.3
CCOC(=O)c1c(-c2ccccc2)[n+]([O-])c2cc(Cl)ccc2[n+]1[O-]	12500	88	–
CC(C)C(=O)c1c(C(F)(F)F)[n+]([O-])c2cc(Cl)c(Cl)cc2[n+]1[O-]	1400	100	–
CC(=O)c1c(C(F)(F)F)[n+]([O-])c2ccccc2[n+]1[O-]	3000	100	CC50 [3]: 8.55 µM; selectivity ratio [4]: 2.8
Cc1c(C(=O)Nc2ccccc2)[n+]([O-])c2ccccc2[n+]1[O-]	–	10	Activity (Trypanosoma cruzi [5]): 32%; IC50 (Leishmania braziliensis): > 50 µM; Activity (Trypanosoma cruzi [6]): 0%; Activity (Trypanosoma cruzi [7]): 24%
COc1ccc2c(c1)[n+]([O-])c(C(F)(F)F)c(C(=O)c1ccccc1)[n+]2[O-]	3500	98	–
O=C(c1ccccc1)c1c(C(F)F)[n+]([O-])c2cc(Cl)c(Cl)cc2[n+]1[O-]	4700	100	–
O=C(c1cccs1)c1c(C(F)(F)F)[n+]([O-])c2cc(F)c(F)cc2[n+]1[O-]	2800	100	–
O=C(c1cccs1)c1c(C(F)(F)F)[n+]([O-])c2ccccc2[n+]1[O-]	1100	100	CC50 [3]: 4.69 µM; selectivity ratio [4]: 4.3
CC(C)C(=O)c1c(C(F)(F)F)[n+]([O-])c2cc(F)c(F)cc2[n+]1[O-]	–	23.6	CC50 [3]: 11.5 µM; selectivity ratio [4]: < 0.5
Cc1cc2c(cc1C)[n+]([O-])c(C(F)(F)F)c(C(=O)c1ccccc1)[n+]2[O-]	1400	72	–
O=C(c1cccc2ccccc12)c1c(C(F)(F)F)[n+]([O-])c2cc(F)c(F)cc2[n+]1[O-]	3900	100	–
O=C(c1ccccc1)c1c(C(F)(F)F)[n+]([O-])c2cc(Cl)ccc2[n+]1[O-]	3000	90	–
COC(=O)c1c(C)[n+]([O-])c2ccccc2[n+]1[O-]	–	24	Activity (Trypanosoma cruzi [5]): 59%; IC50 (Leishmania braziliensis): > 50 µM; Activity (Trypanosoma cruzi [6]): 0%; Activity (Trypanosoma cruzi [7]): 60%
Cc1ccc2c(c1)[n+]([O-])c(C(F)(F)F)c(C(=O)c1ccccc1)[n+]2[O-]	1300	99	–
O=C(c1ccccc1)c1c(C(F)F)[n+]([O-])c2cc(F)ccc2[n+]1[O-]	6300	100	–
O=C(c1ccccc1)c1c(C(F)F)[n+]([O-])c2cc(Cl)ccc2[n+]1[O-]	6400	100	–
CC(C)(C)C(=O)c1c(C(F)(F)F)[n+]([O-])c2cc(F)c(F)cc2[n+]1[O-]	4900	100	CC50 [3]: 16.2 µM; selectivity ratio [4]: < 0.6

Structure (SMILES)	IC50 (Trypanosoma cruzi [1]) [nM]	inhibition of growth at 25 µM (Trypanosoma cruzi [2]) [%]	also measured
O=C(c1cccc2ccccc12)c1c(C(F)(F)F)[n+]([O-])c2ccccc2[n+]1[O-]	1400	100	CC50 [3]: 7.92 µM; selectivity ratio [4]: 5.5
CC(C)(C)C(=O)c1c(C(F)(F)F)[n+]([O-])c2ccccc2[n+]1[O-]	–	26	CC50 [3]: 8.7 µM; selectivity ratio [4]: < 0.3
Cc1ccc2c(c1)[n+]([O-])c(C(F)F)c(C(=O)c1ccccc1)[n+]2[O-]	25000	50.8	–
O=C(c1c(C(F)(F)F)[n+]([O-])c2ccccc2[n+]1[O-])N1CCN(c2ccc(Cl)cc2)CC1	790	100	CC50 [3]: 8.25 µM; selectivity ratio [4]: 10.4
O=C(c1ccco1)c1c(C(F)(F)F)[n+]([O-])c2ccccc2[n+]1[O-]	2400	100	CC50 [3]: 7.13 µM; selectivity ratio [4]: 3
CCC(=O)c1c(C(F)(F)F)[n+]([O-])c2cc(Cl)c(Cl)cc2[n+]1[O-]	780	100	–
O=C(c1c(C(F)(F)F)[n+]([O-])c2ccccc2[n+]1[O-])N1CCN(c2ccccc2)CC1	760	100	CC50 [3]: 9.51 µM; selectivity ratio [4]: 12.5
O=C(c1ccco1)c1c(C(F)(F)F)[n+]([O-])c2cc(C(F)(F)F)ccc2[n+]1[O-]	5000	100	–
O=C(c1ccc(Cl)cc1)c1c(C(F)(F)F)[n+]([O-])c2cc(F)c(F)cc2[n+]1[O-]	2500	100	–
O=C(c1ccccc1)c1c(C(F)(F)F)[n+]([O-])c2ccccc2[n+]1[O-]	900	100	inhibition (Trypanosoma cruzi [8]): Active; Activity (Trypanosoma cruzi [5]): 97%; IC50 (Leishmania braziliensis): 1 µM; IC50 (Trypanosoma cruzi [9]): 3.1 µM; IC50 (Trypanosoma cruzi [10]): 4 µM; Activity (Trypanosoma cruzi [6]): 100%; Activity (Trypanosoma cruzi [7]): 100%
CCC(=O)c1c(C(F)(F)F)[n+]([O-])c2cc(F)c(F)cc2[n+]1[O-]	500	100	–
Cc1c(C(=O)c2ccccc2)[n+]([O-])c2cc(Cl)c(Cl)cc2[n+]1[O-]	11800	91	–
CCOC(=O)c1c(-c2ccccc2)[n+]([O-])c2cc(Cl)c(Cl)cc2[n+]1[O-]	11300	99	Activity (Trypanosoma cruzi [5]): 94%; IC50 (Leishmania braziliensis): 3 µM; IC50 (Trypanosoma cruzi [9]): 16.4 µM; IC50 (Trypanosoma cruzi [10]): 7.1 µM; Activity (Trypanosoma cruzi [6]): 100%; Activity (Trypanosoma cruzi [7]): 100%
CCOC(=O)c1c(-c2ccccc2)[n+]([O-])c2cc(F)c(F)cc2[n+]1[O-]	3300	100	–
COc1ccc2c(c1)[n+]([O-])c(C(F)F)c(C(=O)c1ccccc1)[n+]2[O-]	10000	100	–
CN(C)c1ccc(C(=C2C=CC(=[N+](C)C)C=C2)c2ccc(N(C)C)cc2)cc1.[Cl-] [GENTIAN VIOLET]	–	–	Activity (Trypanosoma cruzi [11]): 100%
CCCCCCCCCCCCCCCCOP(=O)([O-])OCC[N+](C)(C)C [MILTEFOSINE]	–	–	IC50 (Leishmania braziliensis): 9 µM
O=C(c1ccco1)c1c(C(F)(F)F)[n+]([O-])c2ccc(C(F)(F)F)cc2[n+]1[O-]	4800	100	–
